An excerpt weighted towards active compounds, which were near 27% of everything screened.
CYP2C9 act: activators of human CYP2C9 | recombinant CYP2C9, luciferin-H conversion, luminescence; hits give high values; factor 1 = untreated enzyme, 0 = blocked | activation factor at 5 µM | 1.4% of 96,000 active | AID 1024;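 active = activation factor of 2 or more for CYP2C9 at a 5 µM dose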;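 note: 0 = sulfaphenazole-blocked wells and 1 = vehicle-only wells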
Target sequence (P11712 whole entry, looked up): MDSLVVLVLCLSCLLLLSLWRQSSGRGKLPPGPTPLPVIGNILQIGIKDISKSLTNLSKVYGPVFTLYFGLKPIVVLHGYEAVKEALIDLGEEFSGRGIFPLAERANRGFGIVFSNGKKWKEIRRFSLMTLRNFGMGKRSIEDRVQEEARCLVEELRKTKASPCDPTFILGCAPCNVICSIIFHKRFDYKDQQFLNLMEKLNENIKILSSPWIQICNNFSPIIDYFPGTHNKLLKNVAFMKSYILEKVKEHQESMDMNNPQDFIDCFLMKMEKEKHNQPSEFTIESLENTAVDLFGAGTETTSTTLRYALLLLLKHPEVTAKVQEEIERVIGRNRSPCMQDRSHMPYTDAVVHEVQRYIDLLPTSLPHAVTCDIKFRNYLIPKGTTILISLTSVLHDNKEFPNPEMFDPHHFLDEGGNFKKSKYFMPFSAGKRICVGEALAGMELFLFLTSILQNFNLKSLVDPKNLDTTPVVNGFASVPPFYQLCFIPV
CYP2C19 inh: blocks human cytochrome P450 2C19; P33261; CYP2C19 Supersomes, luciferin-H EGE luminescence, 30 min; inhibition, % at 5 µM; 21% of 96,000 active; AID 778;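 active = CYP2C19 inhibition above a set limit at 5 µM in the primary screen, cut at about 50% in these data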;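 note: plate controls were negative control wells for no effect and 2.5 mM tranylcypromine positive control for full effect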
Cav32 inh: blocks human Cav3.2 T-type calcium channel; Cav3.2-expressing cells, Fluo-4 calcium fluorescence FDSS; hits give low values; AID 449739; 4% of 100,000 active; B-score at 10 µM;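 active = single-dose well whose peak fluorescence ratio is a statistical outlier from its plate by either plate-standardised score or position-corrected B-score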
HIV Rev-RRE inh: inhibitors of HIV-1 Rev-RRE RNA interaction. Rev peptide-RRE RNA binding, FRET. inhibition, % at 8 µM. AID 704. 0.79% of 97,000 active;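 active = inhibition above the screen-wide mean plus 3 SD, cut at about 35% in these data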;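 note: 0% = median DMSO wells and 100% = median Neomycin B control wells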
Target sequence (P05866 whole entry, looked up): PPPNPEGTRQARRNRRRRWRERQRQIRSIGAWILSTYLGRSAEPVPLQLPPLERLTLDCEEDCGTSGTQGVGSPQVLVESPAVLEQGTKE
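Test system – labelled RRE RNA duplex and labelled Rev peptide · Signal – fluorescein-to-Cy5 FRET, 480 nm excitation · Evaluation – % inhibition of FRET ratio versus controls · Benchmarks – DMSO low control, neomycin B high control · Incubation – 5 min RNA-compound premix plus 15 min binding step, 25 °C · Medium – HEPES pH 7.5 salt buffer with EDTA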
CYP2C19 activ: activators of human cytochrome P450 2C19. activation factor at 5 µM. AID 1025. P33261. recombinant CYP2C19, luciferin-H EGE luminescence; hits give high values; 0 = fully inhibited enzyme, 1 = untreated enzyme. 96,000 tested, under 10 active;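 active = activation factor of at least 2 at 5 µM in the primary screen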;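 note: 0 = wells with 2.5 mM tranylcypromine and 1 = vehicle-only wells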
CYP2C9 inh: human CYP2C9 inhibition | 20% of 96,000 active | CYP2C9 Supersomes, luciferin-H conversion, luminescence | inhibition, % at 5 µM | P11712;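 active = blocking of liver enzyme CYP2C9 beyond about 50% at 5 µM, limit read from the data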
The depositor's hits bear a star; · = no result given; [ ] = dose if it differs, or a comment.

SMILES	CYP2C9 act	CYP2C19 inh	Cav32 inh	HIV Rev-RRE inh	CYP2C19 activ	CYP2C9 inh
COc1ccc(Cl)cc1N1C(=O)C2CCCN2C1c1sccc1C (stereo unspecified)	1.7	41	-0.62	0	0.6	-65
CCC1=C(OC(=O)N(CC)CC)N2C(=O)OC(=NCC3CC3)[C@]2(Cc2ccccc2)[C@H]2C1=CC[C@H]1C(=O)N(C)C(=O)[C@H]12	·	·	-0.21	·	·	·
Cc1cc(C)cc(-n2nnnc2SCC(=O)N2CCOCC2)c1	·	·	-0.094	7	·	·
Cc1c(C(=O)OC2CCCC2C)[nH]c2c1C(=O)CCC2 (stereo unspecified)	0.5	5	-0.46	·	1	54*
CCOc1ccc(-n2cc(C(=O)Nc3cccc(OC)c3)c3cc(OC)c(OC)cc3c2=O)cc1	0.6	34	-2.8	-4	0.7	43
COCCn1nnnc1C(C(C)C)N(Cc1cccnc1)Cc1ccccc1Cl (stereo unspecified)	0.6	95*	-0.47	8	0	43
CN(Cc1cccs1)S(=O)(=O)c1cccs1	1.1	92*	0.41	7	0.1	-10
Cc1ccc(-n2c(C)cc(C(=O)CSc3nnnn3C)c2C)cc1	0.4	53*	-2.5	0	0.5	61*
CCOc1ccccc1-c1cc(-c2ccc(OC)cc2)nc2c1c(=O)n(C)c(=O)n2C	0.7	-7	-1.9	·	1.1	28
COC(=O)[C@@H](NC(=O)O[C@H]1C(=O)c2ccc(OC)cc2O[C@@H]1c1ccc2c(c1)OCO2)C(C)C	·	·	-1.5	·	·	·
CCOc1ccc(C2C(C(=O)c3ccco3)=C(O)C(=O)N2Cc2cccnc2)cc1 (stereo unspecified)	0.7	-5	-0.52	-2	1.1	29
Cc1noc(C)c1C(=O)N1CCCc2ccccc21	1	18	·	-1	0.8	4
Cc1ccnc2nc(C(=O)OCC(=O)Nc3ccc4c(c3)OC(F)(F)O4)nn12	1	-8	0.4	4	1.1	-2
O=C(CCCN1C(=O)c2ccccc2C1=O)Nc1cccnc1	·	·	0.038	4	·	·
Cn1cnnc1SCCC(=O)Nc1ccc(Cl)cc1	·	·	0.59	5	·	·
COc1ccc(CCN(Cc2cc3cccc(C)c3[nH]c2=O)C(=O)NC2CCCCC2)cc1OC	0.3	66*	0.0062	4	0.3	75*
CCCCSc1nnc([C@@H](NC(=O)OC(C)(C)C)C(C)C)o1	0.6	50*	-1.4	9	0.5	44
COc1c(C)cccc1C(=O)Nc1ccc(CN2CCOCC2)cc1	1.1	33	0.84	0	0.7	-13
O=C(CCCc1cccs1)Nc1nc2c(s1)CCCC2	0.5	4	-7.6*	-1	1	46
Cc1c(OCc2ccc(C(=O)O)o2)ccc2c3c(c(=O)oc12)CCC3	0.8	-8	0.92	-4	1.1	16
Cc1cc(C)cc(Nc2ncc3c(n2)CC(c2ccco2)CC3=O)c1 (stereo unspecified)	0.4	37	-3.8	7	0.6	58*
CCOC(=O)C1CN(S(=O)(=O)c2ccccc2)CCN1S(=O)(=O)c1ccccc1 (stereo unspecified)	0.3	94*	0.26	0	0.1	70*
O=C1NC2(CCCCC2)N=C1c1ccc(F)cc1	0.9	17	0.29	9	0.8	10
C[N+](C)(C)CCOP(=O)(O)OP(=O)([O-])OC[C@H]1O[C@@H](n2ccc(N)nc2=O)[C@H](O)[C@@H]1O	·	·	0.66	·	·	·
COC(=O)c1cc2c([nH]c3ccccc32)c(C)n1	1	62*	0.19	5	0.4	-3
SMILES	CYP2C9 act	CYP2C19 inh	Cav32 inh	HIV Rev-RRE inh	CYP2C19 activ	CYP2C9 inh
CC(=O)N1CCN(c2nc(CC(C)C)c3c(c2C#N)CCC3)CC1	0.3	73*	-1.4	5	0.3	73*
CCOCCCNS(=O)(=O)c1ccc(Br)cc1	1.3	90*	·	5	0.1	-35
Cc1nn(C)c(C)c1NC(=O)CCSc1nc(-c2ccco2)cc(C(F)(F)F)n1	0.4	38	-0.12	-7	0.6	60*
O/N=C/c1ccccc1Oc1ccccc1	0.5	73*	-0.65	8	0.3	45
O=C(Cc1cccc2ccccc12)NNC(=O)Nc1cccc(Cl)c1	2.2*	56*	-7.9*	3	0.4	-116
COC(=O)c1cc(NC(=O)CN(c2ccc(OC)cc2)S(=O)(=O)c2ccc(F)cc2)ccc1Cl	·	·	-1.7	6	·	·
C=CCN1C(=O)[C@]2(c3ccccc31)C1CCCC=C1C(C#N)=C(N)C2(C#N)C#N (stereo partly specified)	1	-18	-0.067	2	1.2	-4
CCO[C@@H]1OC(C(N)=O)=C[C@H](c2coc3ccccc3c2=O)[C@H]1CCCO	·	·	0.6	·	·	·
Cc1ccc(C(=O)c2coc3c2C(=O)C(=O)c2ccccc2-3)cc1	0.3	46	-2.9	9	0.5	72*
Cc1ccc(NS(=O)(=O)c2cccc(C(=O)N3CCOCC3)c2)cc1	0.6	72*	0.48	3	0.3	40
C=CCOc1cccc(C2C(C(=O)c3ccco3)=C(O)C(=O)N2CCN(CC)CC)c1 (stereo unspecified)	1.1	17	1.2	2	0.8	-11
CCOC(=O)C1=C(C)N2C(=C(C#N)[C@@H]1c1ccc(C(=O)OC)cc1)SC[C@@]2(O)C(C)(C)C	0	97*	-5.8*	7	0	98*
COc1cc(Br)cc(CN2CCN(C/C=C/c3ccccc3)CC2)c1O	0.6	60*	-1.6	3	0.4	35
COc1cccc(NC(=O)COc2ccc(N3CC(C(=O)NCC(C)C)CC3=O)cc2)c1 (stereo unspecified)	0.6	12	0.82	-3	0.9	44
O=C(c1ccco1)N1CCN(CC2CC3C=CC2C3)CC1 (stereo unspecified)	1.1	10	-0.06	-4	0.9	-7
NS(=O)(=O)c1ccc(CCNC(=O)[C@@H]2CCCN2S(=O)(=O)c2ccccc2F)cc1	0.4	-2	0.58	2	1	61*
CC1(C)Cc2c(C#N)c(N)sc(=S)c2CS1	0.8	4	-0.094	16	1	22
O=C(Cn1cnc2c(nnn2Cc2ccc(Cl)cc2)c1=O)NCc1ccco1	·	·	0.01	-1	·	·
Cn1c(=O)c2c(nc(CN3CCN(Cc4ccccc4)CC3)n2Cc2ccc(Cl)cc2)n(C)c1=O	0.5	33	-3.7	9	0.7	51*
Fc1ccccc1CSc1nncn1NCc1cccs1	·	·	0.75	4	·	·
NC(=O)c1ccccc1NS(=O)(=O)Cc1ccccc1	4*	50	-0.057	4	0.5	-295
CCN(CC)S(=O)(=O)c1ccc2c(c1)C(=NO)c1cc(S(=O)(=O)N(CC)CC)ccc1-2	·	·	-5.7*	-7	·	·
CCCCN(CCCC)S(=O)(=O)c1ccc(OC)c2ncccc12	0.3	14	-3.3	·	0.9	66*
COc1ccccc1Nc1nc(N)nc(CN2CCC(Cc3ccccc3)CC2)n1	0.3	50*	-5.2*	16	0.5	72*
O=C(CSc1ccc2nnc(-c3ccccn3)n2n1)Nc1ccc2c(c1)OCCO2	0.3	27	0.22	3	0.7	66*
